Laboratory results: publication PMC5025877 (Circulation research, 2014)
“Also recorded” adds a separate entry of the source.

Legend:
[1] = system: NoxA1 activation domain (AD); assay: ITC binding of NoxA1 AD peptide with Nox1 peptides; conditions: for Kd: read-out: Kd (affinity) for NoxA1 AD, n=3 independent experiments
human recombinant PKC-βI [2] = assay: dot blot; assay type: biochemical; conditions: anti-p-STY; total peptide by Ponceau staining
Summary of the method: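 Input and product of the in vitro PKC-βI kinase reaction on the Nox1 T429 peptide were dot-blotted and probed with anti-p-STY. Total peptide was measured by Ponceau staining. Signal was quantified as the ratio of p-STY to total peptide. A phosphorylated T429 peptide was included.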

human recombinant PKC-βI [3] = assay: ITC in vitro kinase reaction of recombinant PKC-βI with Nox1 peptide; assay type: biochemical; conditions: slow return to baseline after heat of dilution
NADPH oxidase = assay type: cell-based, rat; conditions: VSMC membrane fractions, lucigenin, RLU, n=5–15; for TNF-α-primed NADPH oxidase activity, effect of inhibitor: TNF-α pre-treatment
Summary of the method: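 Cultured rat (A7r5) aortic VSMCs were pretreated with the test compound (a PKC inhibitor) or with the flavoenzyme inhibitor DPI, then stimulated with TNF-α. NADPH oxidase activity was measured by lucigenin-enhanced chemiluminescence and reported as relative light units. n=5–15.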

Nox1 [4] = assay: Nox1 phosphorylation in VSMCs, IP anti-p22phox / Western blot anti-STY; assay type: cell-based, rat; conditions: for Nox1 phosphorylation on agonist treatment (other agonists): VSMC, Online Figure III, timing may be agonist dependent
Summary of the method: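 A7r5 rat aortic VSMCs in culture were stimulated with TNF-α, with or without PKC inhibitor pretreatment. Nox1 phosphorylation was detected by Western blotting with an anti-phospho-Ser/Thr/Tyr (anti-STY) antibody. n=3.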

Nox1 [5] = assay: superoxide in intact CosPhox cells with p47phox and NoxA1; assay type: cell-based; conditions: TNF-α (10 ng/ml), PDGF-BB (10 ng/ml), AngII (10^-7 M), PMA (10^-6 M), RLU/sec, n=4
Summary of the method: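 Cos7 cells stably expressing p22phox (CosPhox) were transfected with p47phox, NoxA1, and either wild-type or T429A Nox1. Superoxide was read as luminescence (RLU/sec) in intact cells immediately after agonist addition. The unstimulated signal was subtracted from the agonist signal, and values were normalized to cell number.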

[6] = circular dichroism of peptides; assay type: physicochemical; conditions: negative dip below 200 nm, near-zero shoulders at longer wavelengths
NoxA1 = NoxA1 membrane recruitment in CosPhox cells; assay type: cell-based; conditions: n=4
Summary of the method: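 CosPhox cells (Cos7 stably expressing p22phox, p47phox and p67phox) expressed p22phox, NoxA1, and either WT or T429A Nox1. After TNF-α treatment, membrane fractions were isolated and immunoblotted for NoxA1. Whole-cell lysates taken before membrane isolation were probed for GAPDH. n=4 independent experiments.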

Nox1 [7] = assay: ROS production by CM-H2DCF fluorescence in VSMCs; assay type: cell-based, murine
Summary of the method: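 Cultured aortic VSMCs from C57Bl6/J (WT) and Nox1-/y mice were pretreated with the test compound (a PKC inhibitor), then stimulated with TNF-α. ROS were imaged by CM-H2DCF fluorescence, with nuclei counterstained with ToPro3.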

p47^phox = assay: p47phox membrane recruitment; assay type: cell-based; conditions: WT versus T429A Nox1; Online Figure VIII
VSMCs = assay: VSMC migration to TNF-α; assay type: cell-based, murine
Summary of the method: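 Aortic VSMCs from WT C57Bl6/J and Nox1-/y mice were pretreated with the test compound (a PKC inhibitor), and their migration to TNF-α was counted. n=5–15.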

[8] = biological target: T1, phosphorylated Nox1 peptide (peptide containing phosphorylated Nox1 at T429); assay: ITC
T1 chain: KLKTQKIYF

With KLKTQKIYF [Nox1 peptide] the “interaction with NoxA1 (in words)” value [1] was “no measurable interaction”, the Kd [1] was greater than 100000 nM and the “phosphorylation by PKC-βI, dot blot” value (human recombinant PKC-βI [2]) was “confirms phosphorylation”. The “phosphorylation by PKC-βI (heat of reaction)” value (human recombinant PKC-βI [3]) was “substrate for PKC-βI”.

With `c1ccc2c(c1)[I+]c1ccccc1-2` [DPI] the “TNF-α-primed NADPH oxidase activity, effect of inhibitor” value (NADPH oxidase) was “completely abolished”.

With `CCCCCCCCCCCCCC(=O)O[C@@H]1[C@@H](C)[C@@]2(O)[C@@H](C=C(CO)C[C@]3(O)C(=O)C(C)=C[C@@H]23)[C@@H]2C(C)(C)[C@]12OC(C)=O` [PMA, phorbol myristate acetate, reference compound] the “Nox1 phosphorylation on agonist treatment (other agonists)” value (Nox1 [4]) was “phosphorylation of VSMC Nox1 occurs”, the “agonist-stimulated cellular superoxide, T429A Nox1” value (Nox1 [5]) was “does not require phosphorylation of T429” and the “agonist-stimulated cellular superoxide, WT Nox1” value (Nox1 [5]) was “increased”.

With KLKT*QKIYF [pNox1 peptide] the Kd [1] was 1500 ± 300 nM and the “secondary structure by circular dichroism” value [6] was “unstructured; also recorded: characteristic random coil signals”.

In the case of TNF-α, the “NoxA1 membrane translocation following TNF-α, T429A Nox1” value (NoxA1; CosPhox cells with T429A Nox1) is reported as “prevented”, the “TNF-α-induced NoxA1 membrane recruitment, WT Nox1” value (NoxA1; CosPhox cells with p22phox, p47phox, NoxA1, WT Nox1) is reported as “recruitment of NoxA1 to the membrane” and the “Nox1 phosphorylation on agonist treatment” value (Nox1 [4]; cultured A7r5 rat aortic VSMCs, n=3) is reported as “increased Nox1 phosphorylation”. The “ROS production on TNF-α” value (Nox1 [7]; WT versus Nox1^-/y VSMCs) was “robust ROS production in WT but not Nox1^-/y VSMCs”, the “p47phox membrane recruitment on TNF-α” value (p47^phox) was “WT but not T429A Nox1 caused a recruitment of p47^phox to the membrane” and the “VSMC migration to TNF-α” value (VSMCs; Nox1^-/y VSMCs compared) was “requires Nox1”. For the same molecule, the “agonist-stimulated cellular superoxide, T429A Nox1” value (Nox1 [5]) was “markedly attenuated”, the “agonist-stimulated cellular superoxide, WT Nox1” value (Nox1 [5]) was “increased” and the “NADPH oxidase activity on TNF-α pre-treatment” value (NADPH oxidase) was “primes NADPH oxidase activity”.

For `COc1c(C[C@@H](C)OC(=O)Oc2ccc(O)cc2)c2c3c(C[C@@H](C)OC(=O)c4ccccc4)c(OC)c(=O)c4c(O)cc(OC)c(c5c(OC)cc(O)c(c1=O)c52)c43` [CalC, Calphostin C, reference compound], the “TNF-α-stimulated Nox1 phosphorylation, effect of pretreatment” value (Nox1 [4]; cultured A7r5 rat aortic VSMCs, TNF-α, n=3) was “inhibited”, the “Nox1-dependent ROS production, effect of pretreatment” value (Nox1 [7]; WT murine VSMCs, TNF-α) was “abrogated” and the “TNF-α-mediated migration, effect of pretreatment” value (VSMCs; WT murine VSMCs, n=5–15) was “blocked”. The “TNF-α-primed NADPH oxidase activity, effect of inhibitor” value (NADPH oxidase) was “completely abolished”.

In the case of “angiotensin II (DRVYIHPF; Angiotensin-2; UniProt P01019 25-32, looked up) [AngII, reference compound]”, the “agonist-stimulated cellular superoxide, T429A Nox1” value (Nox1 [5]) is reported as “markedly attenuated” and the “agonist-stimulated cellular superoxide, WT Nox1” value (Nox1 [5]) is reported as “increased”.

B1: NoxA1 activation domain peptide (peptide)
chain: EPVDFLGKAKVVASAIP
modifications: not checked
B1 showed a Kd [8] of 1500 nM and a stoichiometry N [8] of 0.86.

B2: PDGF-BB: platelet-derived growth factor-BB (protein, UniProt P01127 82-190, looked up)
Platelet-derived growth …: SLGSLTIAEPAMIAECKTRTEVFEISRRLIDRTNANFLVWPPCVEVQRCSGCCNNRNVQCRPTQVQLRPVQVRKIEIVRKKPIFKKATVTLEDHLACKCETVAAARPVT
modifications: homodimer BB
For B2, the “Nox1 phosphorylation on agonist treatment (other agonists)” value (Nox1 [4]) was “phosphorylation of VSMC Nox1 occurs”, the “agonist-stimulated cellular superoxide, T429A Nox1” value (Nox1 [5]) was “markedly attenuated” and the “agonist-stimulated cellular superoxide, WT Nox1” value (Nox1 [5]) was “increased”.
